Assays:
[1] = Cytotoxicity against human U937 cells assessed as cell death after 72 hrs by sulforhodamine B assay; details: U-937, 72 h
[2] = Metabolic stability in rat liver microsomes at 10 uM after 3 hrs by LC/MS analysis; assay type: ADME; details: read-out: Stability
[3] = target: T1, Caspase-3/Caspase-7 (Homo sapiens) (UniProt P42574+P55210); assay: Activation of Caspase 3/7 in human U937 cells assessed as cleavage of Ac-DEVD-AFC at 1 uM after 16 hrs by fluorescence assay relative to control; assay type: cell-based; details: U-937
How it was run: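 U-937 cells, 50,000/well in phenol red-free RPMI-1640 with 10% FBS, preincubated 15 h at 37°C. Compound added from a 3x solution in media and tested in six wells. Lysis/caspase buffer contains 20 µM Ac-DEVD-AFC. […] 16 h slopes normalized to 0 h (0%) and staurosporine 16 h (100%).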

Serum [4] = assay: Drug uptake in C57/BL6 mouse serum at 25 mg/kg, iv measured after 8 hrs by LC/MS/MS analysis; assay type: ADME, organism-based; parameters: dose 25 mg/kg, route intravenous; details: in vivo
How it was run: (§1)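 Mouse PK: C57/BL6 mice, n = 2 per cohort per time point, 25 mg/kg given by tail vein injection or oral gavage; formulated at 5 mg/mL in 200 mg/mL HPβCD, pH 5.5. Mice sacrificed at set times, blood collected, EDTA plasma frozen at -80°C. Levels measured by LC/MS/MS (Polar-RP column, formic acid/methanol gradient, negative ESI) against an internal standard.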

Mus musculus [5] = assay: Toxicity in C57BL/6 mouse at 200 mg/kg, ip measured over 24 hrs; assay type: organism-based; parameters: dose 200 mg/kg, route intraperitoneal; details: in vivo
How it was run: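 Tolerability: C57BL/6 mice aged 8-10 weeks, n = 3 per cohort, given a single 200 mg/kg i.p. dose formulated at 5 mg/mL in 200 mg/mL HPβCD, pH 5.5. Signs classed as excitatory or depressive and graded mild to severe.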

[6] = Metal chelating activity of the compound assessed as zinc complex formation after 5 mins by EGTA fluorescence titration Assay; assay type: physicochemical
[7] = target: T1, Caspase-3/Caspase-7 (Homo sapiens); assay: Activation of Caspase 3/7 in human U937 cells assessed as cleavage of Ac-DEVD-AFC at 30 uM after 16 hrs by fluorescence assay relative to control; assay type: cell-based; details: U-937
U-937 [8] = assay: Induction of apoptosis in human U937 cells assessed as early apoptotic cells at 50 uM after 12 hrs by annexin V-FITC/propidium iodide staining-based flow cytometric analysis (reference value: 2%); assay type: functional
U-937 [9] = assay: Induction of apoptosis in human U937 cells assessed as late apoptotic cells at 50 uM after 12 hrs by annexin V-FITC/propidium iodide staining-based flow cytometric analysis (reference value: 2%); assay type: functional
U-937 [10] = assay: Induction of apoptosis in human U937 cells assessed as necrotic cells at 50 uM after 12 hrs by annexin V-FITC/propidium iodide staining-based flow cytometric analysis relative to control; assay type: functional
U-937 [11] = assay: Induction of apoptosis in human U937 cells assessed as viable cells at 50 uM after 12 hrs by annexin V-FITC/propidium iodide staining-based flow cytometric analysis (reference value: 96%); assay type: functional; details: U-937, 12 h, read-out: Activity
Jurkat = assay: Cytotoxicity against human Jurkat cells assessed as cell death after 72 hrs by sulforhodamine B assay; assay type: functional, cell-based
How it was run: (§2)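 Jurkat plated at 25,000 cells/well; GL-1 and EL4 at 15,000 cells/well. Nine half-log doses, 0.01–100 µM, in triplicate. SRB staining after TCA fixation, absorbance 510 nm. Percent death normalized to a positive death control (100%) and DMSO (0%). Logistic fit gives IC50, mean of three experiments ± s.e.m.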

[12] = Cytotoxicity against dog GL1 cells assessed as cell death after 72 hrs by sulforhodamine B assay; assay type: functional, cell-based; details: Canis lupus familiaris; how it was run: as §2
[13] = Cytotoxicity against dog OSW cells assessed as cell death after 72 hrs by sulforhodamine B assay; assay type: functional, cell-based; details: Canis lupus familiaris
EL4 = assay: Cytotoxicity against mouse EL4 cells assessed as cell death after 72 hrs by sulforhodamine B assay; assay type: functional, cell-based; details: EL4, 72 h; how it was run: as §2
Mus musculus [14] = assay: Elimination half life in C57/BL6 mouse at 25 mg/kg, iv and po by LC/MS/MS analysis; assay type: ADME, organism-based; parameters: dose 25 mg/kg, route oral; details: in vivo
[15] = AUC in C57/BL6 mouse at 25 mg/kg, iv by LC/MS/MS analysis; assay type: ADME, organism-based; parameters: dose 25 mg/kg, route intravenous; details: plasma
[16] = AUC in C57/BL6 mouse at 25 mg/kg, po by LC/MS/MS analysis; assay type: ADME, organism-based; parameters: dose 25 mg/kg, route oral; details: plasma
[17] = Oral bioavailability in C57/BL6 mouse at 25 mg/kg by LC/MS/MS analysis; assay type: ADME, organism-based; details: in vivo
Serum [18] = assay: Drug uptake in C57/BL6 mouse serum at 25 mg/kg, iv measured after 5 to 6 hrs by LC/MS/MS analysis; assay type: ADME, organism-based; parameters: dose 25 mg/kg, route intravenous; details: in vivo; how it was run: as §1

T1 sequence (P42574 whole entry, looked up): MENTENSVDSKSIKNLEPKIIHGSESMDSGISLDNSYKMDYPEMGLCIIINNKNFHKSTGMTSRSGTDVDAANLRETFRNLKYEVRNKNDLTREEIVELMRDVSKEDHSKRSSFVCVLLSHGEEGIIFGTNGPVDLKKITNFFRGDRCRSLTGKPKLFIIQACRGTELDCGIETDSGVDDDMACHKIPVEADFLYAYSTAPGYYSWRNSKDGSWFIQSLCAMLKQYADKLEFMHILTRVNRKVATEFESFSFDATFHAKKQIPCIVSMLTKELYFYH
T1 sequence (P55210 whole entry, looked up): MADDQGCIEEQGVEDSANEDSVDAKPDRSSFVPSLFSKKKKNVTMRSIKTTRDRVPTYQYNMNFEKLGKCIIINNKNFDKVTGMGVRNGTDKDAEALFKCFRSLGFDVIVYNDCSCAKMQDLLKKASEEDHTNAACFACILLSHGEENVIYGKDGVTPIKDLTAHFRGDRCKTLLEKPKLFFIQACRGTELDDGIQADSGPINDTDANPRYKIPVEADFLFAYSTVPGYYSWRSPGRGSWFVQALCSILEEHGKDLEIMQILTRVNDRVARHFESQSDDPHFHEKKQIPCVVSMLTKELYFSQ

Structure (SMILES) | remaining at 3 h, 10 µM [2] [%] | IC50 [1] [µM] | also measured
CCCc1cc(F)cc(/C=N/NC(=O)CN2CCN(Cc3ccccc3)CC2)c1O | 49 | 8.9 | 
CCCc1cccc(/C=N/NC(=O)CN2CCN(Cc3ccccc3)CC2)c1O | 30 | 9.6 | 
CN[C@@H]1C[C@H]2O[C@@](C)([C@@H]1OC)n1c3ccccc3c3c4c(c5c6ccccc6n2c5c31)C(=O)NC4 |  |  | Activity [3]: 100%
C=CCc1cc(F)cc(/C=N/NC(=O)CN2CCN(Cc3ccc(C(F)(F)F)cc3)CC2)c1O | 49 |  | 
C=CCc1cccc(/C=N/NC(=O)CN2CCN(Cc3ccc(C#N)cc3)CC2)c1O | 48 | 13.7 | 
C=CCc1cc(F)cc(/C=N/NC(=O)CN2CCN(Cc3ccc(C#N)cc3)CC2)c1O | 65 | 12.7 | 
CCCc1cc(F)cc(/C=N/NC(=O)CN2CCN(Cc3ccc(C(F)(F)F)cc3)CC2)c1O | 40 |  | 
CCCc1cccc(/C=N/NC(=O)CN2CCN(Cc3ccc(C(F)(F)F)cc3)CC2)c1O | 15 |  | 
O=C(CN1CCN(Cc2ccc(C(F)(F)F)cc2)CC1)N/N=C/c1cc(F)ccc1O | 30 | 4.7 | 
C=CCc1cc(F)cc(/C=N/NC(=O)CN2CCN(Cc3ccc(F)cc3)CC2)c1O | 57 | 10.3 | 
C=CCc1cccc(/C=N/NC(=O)CN2CCN(Cc3ccc(S(N)(=O)=O)cc3)CC2)c1O | 84 |  | Drug uptake (Serum [18]): Not Active
CCCc1cc(F)cc(/C=N/NC(=O)CN2CCN(Cc3ccc(C#N)cc3)CC2)c1O | 49 | 11.2 | 

Now from value to molecule, other results behind:

remaining at 3 h, 10 µM [2] [%] | Structure (SMILES) | IC50 [1] [µM] | also measured
88 | N#Cc1ccc(C(=O)N2CCN(CC(=O)N/N=C/c3cc(F)ccc3O)CC2)cc1 | 15.3 | 
86 | O=C(CN1CCN(C(=O)c2ccc(F)cc2)CC1)N/N=C/c1cc(F)ccc1O | 15.3 | 
66 | CCCc1cc(F)cc(/C=N/NC(=O)CN2CCN(C(=O)c3ccc(C#N)cc3)CC2)c1O |  | Drug uptake (Serum [4]): Active
69 | CCCc1cccc(/C=N/NC(=O)CN2CCN(C(=O)c3ccc(F)cc3)CC2)c1O | 7.3 | 
86 | C=CCc1cccc(/C=N/NC(=O)CN2CCN(C(=O)c3ccc(F)cc3)CC2)c1O | 10.2 | Activity (Mus musculus [5]): Non-toxic; Kd [6]: 0.00146 µM; Activity [7]: 64%; Activity (U-937 [8]): 27%; Activity (U-937 [9]): 22%; Activity (U-937 [10]): 2%; viability at 50 µM (U-937 [11]): 49%; IC50 (Jurkat): 4 µM; IC50 [12]: 3 µM; IC50 [13]: 9.3 µM; IC50 (EL4): 6.5 µM; Drug uptake (Serum [4]): Active; beta t1/2 (Mus musculus [14]): 1.49 h; AUC [15]: 6040 ng·h/mL; AUC [16]: 1540 ng·h/mL; bioavailability [17]: 25.6%
67 | CCCc1cc(F)cc(/C=N/NC(=O)CN2CCN(C(=O)c3ccc(F)cc3)CC2)c1O | 7.5 | Activity (Mus musculus [5]): Toxic
90 | C=CCc1cccc(/C=N/NC(=O)CN2CCN(C(=O)c3ccc(C#N)cc3)CC2)c1O | 13.1 | 
64 | CCCc1cccc(/C=N/NC(=O)CN2CCN(C(=O)c3ccc(C(F)(F)F)cc3)CC2)c1O |  | 
86 | CCCc1cc(F)cc(/C=N/NC(=O)CN2CCN(C(=O)c3ccccc3)CC2)c1O | 12.3 | 
85 | C=CCc1cccc(/C=N/NC(=O)CN2CCN(C(=O)c3ccc(C(F)(F)F)cc3)CC2)c1O |  | 
